In brackets after ≈: the same amount, converted by molar mass. Positions of bridges follow the written chain, without caps; N, C: chain ends. Non-standard residues stand in square brackets, D forms with d. Residues, ends and D or L forms follow the SMILES beside them. Nle = CCCC[C@H](N)C(=O)O; Orn = NCCC[C@H](N)C(=O)O
Assays:
[1] = Antimicrobial activity against Escherichia coli O6 K5 incubation in bactopeptone; format: functional
Procedure, shortened: (§1)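 Microplate killing assay in 1% Bactopeptone (pH 7.0). Log-phase organisms (BHI overnight, 2 h subculture, 37°C, washed), final ~2 × 10^5 cells/ml, with twofold peptide dilutions, 37°C humid chamber 2 h (or 20 h where stated). 5 μl drops plated on blood agar overnight; MMC99 = lowest concentration giving ≥99% inoculum reduction; duplicates.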

Staphylococcus aureus [2] = test: Antimicrobial activity against Staphylococcus aureus 1800 (CCUG 1800) incubation in bactopeptone; format: functional; procedure, shortened: as §1
Candida albicans [3] = test: Antimicrobial activity against Candida albicans ATCC […] incubation in bactopeptone; format: functional; details: ATCC 64549; procedure, shortened: as §1
Candida albicans [4] = test: Antimicrobial activity against […] Candida albicans ATCC […] incubated in diluted brain heart infusion medium; format: functional; details: ATCC 6454
Procedure, shortened: (§2)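 Log-phase cells (BHI overnight at 37°C with shaking, subcultured 2 h, washed) at about 2 × 10^5 cells/ml final, exposed to twofold peptide dilutions in duplicate or triplicate. Medium: BHIdil (1/100 of 3.4% BHI, pH 6.7–6.9) or 1% Bactopeptone (pH 7.0). 2 h at 37°C, humid. 5-μl drops plated on blood agar overnight for CFU. MMC99 is the lowest concentration giving ≥99% kill.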

Staphylococcus aureus [5] = test: Antimicrobial activity against methicillin resistant Staphylococcus aureus MRS3525 incubated in bactopeptone; format: functional; procedure, shortened: as §2
Staphylococcus aureus [6] = test: Antimicrobial activity against methicillin resistant Staphylococcus aureus MRS3525 incubated in diluted brain heart infusion medium; format: functional; procedure, shortened: as §2
[7] = Antimicrobial activity against Escherichia coli O6 K5 incubated in diluted brain heart infusion medium; format: functional
Procedure, shortened: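 Microplate assay in diluted BHI (1/100 of 3.4%, pH 6.7 to 6.9), log-phase cells at ~2 × 10^5 cells/ml, twofold peptide dilutions, 2 h at 37°C in humid chamber; drops plated on blood agar, CFU counted; MMC99 = minimum concentration giving ≥99% killing of inoculum; duplicates.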

Candida albicans [8] = test: Antimicrobial activity against Candida albicans ATCC […] using in brain heart infusion medium(dil) after 2 hrs at 10 ug/ml; format: functional, ATCC 64549
Procedure, shortened: (§3)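 Single-concentration screen: log-phase organisms (~2 × 10^5 cells/ml) incubated 2 h at 37°C in diluted BHI (1/100 of 3.4%, pH 6.7 to 6.9) with 25 μg/ml peptide (10 μg/ml for E. coli O6 and C. albicans); viable counts on blood agar; scored as ≥99% killed or not; duplicates.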

Enterococcus faecalis = test: Antimicrobial activity against Enterococcus faecalis ATCC 19433 using in brain heart infusion medium(dil) after 2 hrs at 25 ug/ml; format: functional; procedure, shortened: as §3
Escherichia coli [9] = test: Antimicrobial activity against Escherichia coli O14 using in brain heart infusion medium(dil) after 2 hrs at 25 ug/ml; format: functional; procedure, shortened: as §3
[10] = tested on: Staphylococcus epidermidis; test: Antimicrobial activity against Staphylococcus epidermidis CCUG 18000A using in brain heart infusion medium(dil) after 2 hrs at 25 ug/ml; format: functional; procedure, shortened: as §3
Escherichia coli [11] = test: Antimicrobial activity against Escherichia coli O6 using in brain heart infusion medium(dil) after 2 hrs at 10 ug/ml; format: functional; procedure, shortened: as §3
Klebsiella pneumoniae = test: Antimicrobial activity against Klebsiella pneumoniae CCUG 9997 using in brain heart infusion medium(dil) after 2 hrs at 25 ug/ml; format: functional; procedure, shortened: as §3
Pseudomonas aeruginosa = test: Antimicrobial activity against Pseudomonas aeruginosa CCUG 551 using in brain heart infusion medium(dil) after 2 hrs at 25 ug/ml; format: functional; procedure, shortened: as §3
Staphylococcus aureus [12] = test: Antimicrobial activity against Staphylococcus aureus 1800 (CCUG 1800) using in brain heart infusion medium(dil) after 2 hrs at 25 ug/ml; format: functional; procedure, shortened: as §3

| Compound | MIC99 [1] [µg/mL] | MIC99 (Staphylococcus aureus [2]) [µg/mL] | MIC99 (Candida albicans [3]) [µg/mL] | MIC99 (Candida albicans [4]) [µg/mL] | MIC99 (Staphylococcus aureus [5]) [µg/mL] | MIC99 (Staphylococcus aureus [6]) [µg/mL] | MIC99 [7] [µg/mL] | other results |
| --- | --- | --- | --- | --- | --- | --- | --- | --- |
| CC[C@H](C)[C@H](NC(=O)[C@@H]1CSSC[C@H](NC(=O)[C@H](CCCCN)NC(=O)[C@@H](NC(=O)[C@H](C)NC(=O)[C@H](CCC(=O)O)NC(C)=O)[C@@H](C)O)C(=O)N[C@@H](Cc2ccccc2)C(=O)N[C@@H](C)C(=O)N[C@@H](Cc2c[nH]c3ccccc23)C(=O)N[C@@H](CCC(N)=O)C(=O)N[C@@H](CCCNC(=N)N)C(=O)N[C@@H](CC(N)=O)C(=O)N[C@@H](CCSC)C(=O)N[C@@H](CCCNC(=N)N)C(=O)N[C@@H](CCCCN)C(=O)N[C@@H](C(C)C)C(=O)N[C@@H](CCCNC(=N)N)C(=O)NCC(=O)N2CCC[C@H]2C(=O)N2CCC[C@H]2C(=O)N[C@@H](C(C)C)C(=O)N[C@@H](CO)C(=O)N1)C(=O)N[C@@H](CCCCN)C(=O)N[C@@H](CCCNC(=N)N)C(N)=O (Ac-EATKCFAWQRNMRKVRGPPVSCIKR-NH2; disulfide 5-22) | > 100 | 100 (≈ 33.3 µM) | > 200 |  |  |  |  |  |
| CC[C@H](C)[C@H](NC(=O)[C@@H]1CSSC[C@H](NC(=O)[C@H](CCCCN)NC(=O)[C@@H](NC(=O)[C@H](C)NC(=O)[C@H](CCC(=O)O)NC(C)=O)[C@@H](C)O)C(=O)N[C@@H](Cc2ccccc2)C(=O)N[C@@H](CCC(N)=O)C(=O)N[C@@H](Cc2c[nH]c3ccccc23)C(=O)N[C@@H](CCCCN)C(=O)N[C@@H](CCCNC(=N)N)C(=O)N[C@@H](CC(N)=O)C(=O)N[C@@H](CCSC)C(=O)N[C@@H](CCCNC(=N)N)C(=O)N[C@@H](CCCCN)C(=O)N[C@@H](C(C)C)C(=O)N[C@@H](CCCNC(=N)N)C(=O)NCC(=O)N2CCC[C@H]2C(=O)N2CCC[C@H]2C(=O)N[C@@H](C(C)C)C(=O)N[C@@H](CO)C(=O)N1)C(=O)N[C@@H](CCCCN)C(=O)N[C@@H](CCCNC(=N)N)C(N)=O (Ac-EATKCFQWKRNMRKVRGPPVSCIKR-NH2; disulfide 5-22) | 12 (≈ 3.92 µM) | 25 (≈ 8.17 µM) | 50 (≈ 16.3 µM) |  |  |  |  |  |
| CC[C@H](C)[C@H](NC(=O)[C@@H]1CSSC[C@H](NC(=O)[C@H](CCCCN)NC(=O)[C@@H](NC(=O)[C@H](C)NC(=O)[C@H](CCC(=O)O)NC(C)=O)[C@@H](C)O)C(=O)N[C@@H](Cc2ccccc2)C(=O)N[C@@H](CCC(N)=O)C(=O)N[C@@H](Cc2c[nH]c3ccccc23)C(=O)N[C@@H](CCC(N)=O)C(=O)N[C@@H](CCCNC(=N)N)C(=O)N[C@@H](C)C(=O)N[C@@H](CCSC)C(=O)N[C@@H](CCCNC(=N)N)C(=O)N[C@@H](CCCCN)C(=O)N[C@@H](C(C)C)C(=O)N[C@@H](CCCNC(=N)N)C(=O)NCC(=O)N2CCC[C@H]2C(=O)N2CCC[C@H]2C(=O)N[C@@H](C(C)C)C(=O)N[C@@H](CO)C(=O)N1)C(=O)N[C@@H](CCCCN)C(=O)N[C@@H](CCCNC(=N)N)C(N)=O (Ac-EATKCFQWQRAMRKVRGPPVSCIKR-NH2; disulfide 5-22) | 100 (≈ 33.2 µM) | 50 (≈ 16.6 µM) | 37 (≈ 12.3 µM) |  |  |  |  |  |
| CCCC[C@H](NC(=O)[C@H](CCCNC(=N)N)NC(=O)[C@H](CCC(N)=O)NC(=O)[C@H](Cc1c[nH]c2ccccc12)NC(=O)[C@H](CCC(N)=O)NC(=O)[C@H](Cc1ccccc1)NC(=O)[C@@H](N)CS)C(=O)N[C@@H](CCSC)C(=O)N[C@@H](CCCNC(=N)N)C(=O)N[C@@H](CCCCN)C(=O)N[C@H](C(=O)N[C@@H](CCCNC(=N)N)C(=O)O)C(C)C (H-CFQWQR[Nle]MRKVR-OH) | 50 (≈ 30.3 µM) | 50 (≈ 30.3 µM) | 50 (≈ 30.3 µM) |  |  |  |  |  |
| CSCC[C@H](NC(=O)[C@H](CCCN)NC(=O)[C@H](CCCNC(=N)N)NC(=O)[C@H](CCC(N)=O)NC(=O)[C@H](Cc1c[nH]c2ccccc12)NC(=O)[C@H](CCC(N)=O)NC(=O)[C@H](Cc1ccccc1)NC(=O)[C@@H](N)CS)C(=O)N[C@@H](CCCNC(=N)N)C(=O)N[C@@H](CCCCN)C(=O)N[C@H](C(=O)N[C@@H](CCCNC(=N)N)C(=O)O)C(C)C (H-CFQWQR[Orn]MRKVR-OH) | 25 (≈ 15.1 µM) | 50 (≈ 30.3 µM) | 25 (≈ 15.1 µM) |  |  |  |  |  |
| CCCC[C@H](NC(=O)[C@H](Cc1c[nH]c2ccccc12)NC(=O)[C@H](CCC(N)=O)NC(=O)[C@H](Cc1ccccc1)NC(=O)[C@@H](N)CS)C(=O)N[C@@H](CCCNC(=N)N)C(=O)N[C@@H](CC(N)=O)C(=O)N[C@@H](CCSC)C(=O)N[C@@H](CCCNC(=N)N)C(=O)N[C@@H](CCCCN)C(=O)N[C@H](C(=O)N[C@@H](CCCNC(=N)N)C(=O)O)C(C)C (H-CFQW[Nle]RNMRKVR-OH) | 50 (≈ 30.5 µM) | 50 (≈ 30.5 µM) | 25 (≈ 15.3 µM) |  |  |  |  |  |
| CSCC[C@H](NC(=O)[C@H](CC(N)=O)NC(=O)[C@H](CCCNC(=N)N)NC(=O)[C@H](CCCN)NC(=O)[C@H](Cc1c[nH]c2ccccc12)NC(=O)[C@H](CCC(N)=O)NC(=O)[C@H](Cc1ccccc1)NC(=O)[C@@H](N)CS)C(=O)N[C@@H](CCCNC(=N)N)C(=O)N[C@@H](CCCCN)C(=O)N[C@H](C(=O)N[C@@H](CCCNC(=N)N)C(=O)O)C(C)C (H-CFQW[Orn]RNMRKVR-OH) | 25 (≈ 15.3 µM) | 50 (≈ 30.5 µM) | 25 (≈ 15.3 µM) |  |  |  |  |  |
| H-AFQWQRNMRKVR-OH | > 100 |  | > 100 | 12 | > 100 | 14 | > 25 |  |
| H-ATKCFQWQRNMRKVR-OH |  |  |  |  |  |  |  | Activity (Candida albicans [8]): >=99%; Activity (Enterococcus faecalis): >=99%; Activity (Escherichia coli [9]): >=99%; Activity [10]: >=99%; Activity (Escherichia coli [11]): >=99%; Activity (Klebsiella pneumoniae): >=99%; Activity (Pseudomonas aeruginosa): >=99%; Activity (Staphylococcus aureus [12]): >=99% |
| H-CAQWQRNMRKVR-OH |  |  |  | 12 |  | 7 | 12 |  |
| H-CFALKKAMKKVR-OH | 25 | 50 | 25 |  |  |  |  |  |
| H-CFAWKRNMRKVR-OH | 50 | 25 | 25 |  |  |  |  |  |
| H-CFAWQRNMRKVR-OH | 50 |  | 25 | 6 | 100 | 3.5 | 6 |  |
| H-CFQAQRNMRKVR-OH | > 100 |  | > 100 | 12 | > 100 | 14 | 25 |  |
| H-CFQWARNMRKVR-OH | 50 |  | 50 | 12 | 100 | 3.5 | 12 |  |
| H-CFQWKRAMRKVR-OH | 12 | 12 | 12 |  |  |  |  |  |
| H-CFQWKRNMRKVR-OH | 25 | 25 | 25 |  |  |  |  |  |
| H-CFQWQANMRKVR-OH |  |  |  | 12 |  | 7 | 12 |  |
| H-CFQWQRAMRKVR-OH | 25 |  | 25 | 6 | 50 | 3.5 | 6 |  |
| H-CFQWQRNARKVR-OH | 50 |  | 50 | 25 | > 100 | 3.5 | 12 |  |
| H-CFQWQRNMAKVR-OH | > 100 |  | > 100 | 25 | > 100 | 7 | 25 |  |
| H-CFQWQRNMRAVR-OH | 100 |  | > 100 | 25 | > 100 | 3.5 | 12 |  |
| H-CFQWQRNMRKAR-OH | 50 |  | 50 | 25 | > 100 | 3.5 | 12 |  |
| H-CFQWQRNMRKVA-OH | > 100 |  | > 100 | 25 | > 100 | 7 | 12 |  |
| H-EATKCFQWQRNMRKVR-OH |  |  |  |  |  |  |  | Activity (Candida albicans [8]): <99%; Activity (Enterococcus faecalis): >=99%; Activity (Escherichia coli [9]): <99%; Activity [10]: >=99%; Activity (Escherichia coli [11]): >=99%; Activity (Klebsiella pneumoniae): <99%; Activity (Pseudomonas aeruginosa): <99%; Activity (Staphylococcus aureus [12]): >=99% |
| H-FQWQRNMRKVR-OH |  |  |  |  |  |  |  | Activity (Candida albicans [8]): <99%; Activity (Enterococcus faecalis): <99%; Activity (Escherichia coli [9]): <99%; Activity [10]: <99%; Activity (Escherichia coli [11]): <99%; Activity (Klebsiella pneumoniae): >=99%; Activity (Pseudomonas aeruginosa): <99%; Activity (Staphylococcus aureus [12]): >=99% |
| H-PEATKCFQWQRNMRKVR-OH |  |  |  |  |  |  |  | Activity (Candida albicans [8]): <99%; Activity (Enterococcus faecalis): >=99%; Activity (Escherichia coli [9]): <99%; Activity [10]: >=99%; Activity (Escherichia coli [11]): <99%; Activity (Klebsiella pneumoniae): <99%; Activity (Pseudomonas aeruginosa): <99%; Activity (Staphylococcus aureus [12]): >=99% |
